Only some compounds are listed: those with a hit (about 5.7% of all), similar ones and a draw of the others.
CSC inhib: cancer stem cell inhibition | cancer stem cell-like cells viability, luminescence | inhibition, % at 7.5 µM | 300,000 compounds, 1.1% hits | AID 2717; in the data active means inhibition above about 75%; inconclusive means no clear call, values can overlap the other calls; tested in HMLE shEcad cells
Calb FLC: C. albicans growth modulation with fluconazole. C. albicans CaCi-2 (fluconazole-resistant clinical isolate) + fluconazole, Alamar Blue growth, 48 h. growth inhibition, % (no concentration beside the values). 300,000 compounds, 0.57% hits. AID 1979;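 active means growth inhibition above about 58% in most replicates, limit read from the data, passing the limit was not always enough; inconclusive means exactly half the replicates above a set limit; inactive means most replicates below a set limit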;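 further: all wells also contain fluconazole at 8 µg/ml as a sub-toxic cotreatment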
Beta cell apopt: blocks beta cell apoptosis | 300,000 compounds, 0.8% hits | protection from apoptosis, % (no concentration beside the values) | INS-1E cytokine-induced death, ATP luminescence, 48 h; percent of positive-control rescue, neutral wells zero;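 active means Every replicate reaches about 75%, or at least half do and their mean reaches it too, limit read from the data; inconclusive means At least half of replicates reach the limit but their mean does not; inactive means Under half of replicates reach the limit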;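 further: higher means more ATP so stronger rescue from cytokine killing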
SKKanGAS inh: inhibitors of SKKanGAS S. pyogenes growth in kanamycin (SK-promoter or general growth effect). 300,000 compounds, 1.3% hits. inhibition, % at 7.5 µM. BacTiter-Glo, 6 h;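 active means mean replicate score, as percent of positive control median, at least 50; inconclusive means mean below 50 but one replicate at or above 50; inactive means mean and every replicate below 50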;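 further: strain carries kanamycin resistance gene driven by streptokinase promoter and grows in 40 µg/ml kanamycin; loss of luminescence reflects streptokinase promoter inhibition or plain growth inhibition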
T cruzi repl: T. cruzi replication inhibition | T. cruzi beta-gal in NIH3T3, luminescence, 90 h | 300,000 compounds, 1.4% hits | inhibition, % (concentration not given with the values) | AID 1885;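 active means mean inhibition across valid replicates above about 55%, limit read from the data; inconclusive means mean below that limit but half or more replicates reach it; inactive means mean below it, under half of replicates reach it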;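 further: signal also drops with host cell toxicity which is not excluded here; higher percent means less beta-gal luminescence so fewer parasites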
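System: NIH/3T3 fibroblasts plus reporter T. cruzi. Medium: DMEM plus 2% FBS. Probe or stimulus: 5000 reporter trypomastigotes per well. Compound: single 50 nL compound addition per well in DMSO. Incubation: co-culture of at least 90 h after 3 h attachment. Detection: GalScreen β-gal luminescence, detergent lysis, 60 min. Evaluation: parasite load inhibition, %.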
Mdm2-MdmX inh: human Mdm2/MdmX binding inhibition. 330,000 compounds, 3% hits. AID 485346. SaOS-2 split-luciferase Mdm2/MdmX complementation, luminescence. O15151+Q00987. inhibition, % at 8 µM;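 active means inhibition of at least 50% at 8 µM in the primary screen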
Target sequence (O15151 whole entry, looked up): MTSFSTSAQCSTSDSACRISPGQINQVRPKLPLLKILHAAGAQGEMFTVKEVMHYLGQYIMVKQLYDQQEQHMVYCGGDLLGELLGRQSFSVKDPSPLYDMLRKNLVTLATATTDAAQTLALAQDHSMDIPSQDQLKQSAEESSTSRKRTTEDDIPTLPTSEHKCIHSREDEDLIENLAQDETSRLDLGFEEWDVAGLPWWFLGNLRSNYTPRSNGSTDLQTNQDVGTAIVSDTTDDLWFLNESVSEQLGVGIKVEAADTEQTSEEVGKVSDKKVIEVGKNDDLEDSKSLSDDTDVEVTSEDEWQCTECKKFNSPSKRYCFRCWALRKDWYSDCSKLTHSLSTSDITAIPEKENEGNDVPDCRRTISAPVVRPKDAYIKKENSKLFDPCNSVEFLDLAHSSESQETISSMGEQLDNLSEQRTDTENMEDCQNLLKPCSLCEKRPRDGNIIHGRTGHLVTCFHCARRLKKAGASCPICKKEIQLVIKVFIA
Target sequence (Q00987 whole entry, looked up): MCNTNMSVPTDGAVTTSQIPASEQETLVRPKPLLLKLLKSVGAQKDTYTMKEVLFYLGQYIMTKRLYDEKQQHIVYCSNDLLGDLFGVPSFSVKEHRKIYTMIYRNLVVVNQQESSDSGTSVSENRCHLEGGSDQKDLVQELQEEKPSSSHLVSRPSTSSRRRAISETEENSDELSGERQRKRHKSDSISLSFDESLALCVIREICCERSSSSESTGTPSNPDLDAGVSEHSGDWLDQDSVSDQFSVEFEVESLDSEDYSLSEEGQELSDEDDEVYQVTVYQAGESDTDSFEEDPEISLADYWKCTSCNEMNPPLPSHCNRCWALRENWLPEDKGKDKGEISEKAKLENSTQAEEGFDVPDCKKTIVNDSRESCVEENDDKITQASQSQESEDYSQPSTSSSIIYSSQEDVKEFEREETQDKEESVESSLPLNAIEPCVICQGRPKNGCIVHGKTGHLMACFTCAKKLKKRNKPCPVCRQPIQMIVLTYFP
Mdm2-MdmX conf: confirmation of human Mdm2/MdmX interaction inhibitors. shares compounds with Mdm2-MdmX inh. Mdm2-MdmX binding, luminescent assay. inhibition, % at 8 µM. 10,000 compounds, 55% hits; in the data active means inhibition above about 40%
Full FLuc ctr: inhibits full-length luciferase, flagging false Mdm2/MdmX hits | shares compounds with Mdm2-MdmX inh | inhibition, % at 8 µM | SaOS-2 full-length luciferase counterscreen, luminescence | 6,200 compounds, 77% hits;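 active means mean inhibition at 8 µM reaching about 37%, which flags the compound as non-specific, limit read from the data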;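 further: p53-null SaOS-2 cells with luciferase driven by a doxycycline-inducible promoter; compound on cells about two nights before reading with doxycycline added after day one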
A number is an active result; i = inactive; ? = inconclusive; nt = no result shown.

SMILES | CSC inhib | Calb FLC | Beta cell apopt | SKKanGAS inh | T cruzi repl | Mdm2-MdmX inh | Mdm2-MdmX conf | Full FLuc ctr
Cc1cc(NC(=O)CSc2nnc3ccc(-c4ccc(F)cc4)nn23)no1 | i | i | nt | i | i | i | nt | nt
CCCC(O)(CCC)C(=O)NN(C(=O)CCl)c1ccccc1 | i | i | i | i | i | 58 | i | nt
Cc1ccc(-n2c(C)cc(/C=N/NC(=O)c3ccncc3)c2C)cc1 | i | i | i | i | i | i | nt | nt
CCN(CC(=O)Nc1ccc(OC)cc1)C(=O)Cc1cccs1 | nt | i | i | i | i | i | nt | nt
O=C(NCCCN1CCOCC1)C1CCN(S(=O)(=O)c2cccc(C(F)(F)F)c2)CC1 | nt | nt | i | nt | nt | i | nt | nt
CCN(c1ccccc1)P(=O)(Nc1ccccc1)Nc1ccccc1 | i | i | i | i | i | i | nt | nt
CC(C)CC(=O)c1c(O)c(C=O)c(O)c2c1O[C@@]1(C)[C@@H](C2)C[C@H]2C[C@@H]1C2(C)C | 106.7 | nt | i | nt | nt | 59.5 | i | nt
NC(=O)CC(NC(=O)Cc1ccc(Br)cc1)c1ccc(NCc2cc(F)ccc2F)c([N+](=O)[O-])c1 (configuration not stated) | ? | i | i | i | i | 55.4 | i | nt
CCOc1ccc(-n2c(C)cc(C(=O)CCl)c2C)cc1 | i | 91 | i | i | 86 | 94 | 55 | 88
CCCOc1ccccc1N/C(N)=N/c1nc(C)cc(C)n1 | i | i | i | i | i | i | nt | nt
CC(=O)/C(=N/Nc1ccc([N+](=O)[O-])cc1)N1CCCc2ccccc21 | i | i | i | i | i | i | nt | nt
CCCc1nc2oc3c(NCCN(C)C)ncnc3c2c2c1CCCC2 | i | i | i | i | i | 56 | 60 | 38
Cc1ccc(-c2nn(-c3ccccc3)cc2C=C2C(=O)CC(C)(C)CC2=O)cc1 | i | i | i | i | i | i | nt | nt
O=c1cnnc(N/N=C/c2ccccn2)[nH]1 | 120 | 95 | 106 | i | i | 82 | 88 | 53
O=c1ccc(-c2ccc(S(=O)(=O)Nc3ccc(F)cc3)o2)n[nH]1 | i | i | i | i | i | i | nt | nt
O=C(Nc1ccc(Cc2ccc(NC(=O)C3CC3)cc2)cc1)C1CC1 | i | i | i | i | i | 56.9 | i | nt
CC(=O)c1ccc(NC(=O)CN(c2c(C)cccc2C)S(C)(=O)=O)cc1 | i | i | i | i | i | i | nt | nt
CC(C)(C)N(Cc1ccccc1)C(=O)COC(=O)C1CCN(c2ccc(C(F)(F)F)cn2)CC1 | i | nt | i | nt | nt | i | nt | nt
Cc1cccc2sc(NNC(=O)c3ccc(S(=O)(=O)N4CC(C)CC(C)C4)cc3)nc12 (configuration not stated) | 117.6 | i | 110.4 | 91.7 | 65.6 | 88.4 | 86.7 | 55.2
N=c1n(CCN2CCCCC2)c2ccccc2n1CC(O)c1ccc(Cl)c(Cl)c1 (configuration not stated) | i | i | i | i | 59 | 99 | 96 | 56
O=c1[nH]c(=O)n(Cc2ccco2)c2c1C(C(F)(F)F)(C(F)(F)F)N=C(CCC1CCCCC1)N2 | i | i | nt | i | i | 62 | 88 | 40
CCN(CC)S(=O)(=O)c1ccc(Oc2ccccc2OC)cc1 | i | i | i | i | i | i | nt | nt
Cc1ccc(C(=O)COC(=O)c2cc(Cl)nc3ccccc23)cc1C | i | i | i | i | i | i | nt | nt
CCOC(=O)C1CCN(c2ccccc2CN2CCN(c3ccccc3OCC)CC2)CC1 | i | i | i | i | i | 63 | i | 71
COc1ccc(NC2CCCN(C(=O)Cn3ccc(C)n3)C2)cc1OC (configuration not stated) | i | i | i | i | i | i | nt | nt
SMILES | CSC inhib | Calb FLC | Beta cell apopt | SKKanGAS inh | T cruzi repl | Mdm2-MdmX inh | Mdm2-MdmX conf | Full FLuc ctr
Cc1nn(-c2ccccc2)c(N2CCCC2)c1/C=N/NC(=O)c1cc(-c2cccnc2)nc2ccccc12 | i | i | i | i | 57 | 56 | i | nt
c1ccc(-c2noc(-c3ccncc3)n2)nc1 | i | i | i | i | i | i | nt | nt
CCN(CC)CCNC(=O)c1ccc(N2CCCCC2)c(NS(=O)(=O)c2ccc(C)cc2)c1 | i | ? | i | i | i | i | nt | nt
CCOc1ccc(OCc2cccc(C(=O)O)c2)cc1 | i | i | i | i | i | 61 | 94 | i
COc1cc(/C=C(\C#N)c2nc3ccc(C)cc3[nH]2)c([N+](=O)[O-])cc1OC | i | i | i | i | i | i | nt | nt
COc1ccc(CN2CCC(CO)(Cc3ccccc3C(F)(F)F)CC2)c(F)c1 | i | i | i | i | i | i | nt | nt
COc1ccc(OCC(=O)Nc2ccc3c(c2)nc(CCn2ccccc2=O)n3C)cc1 | i | i | nt | i | i | i | nt | nt
COc1ccc(OC)c(-c2cc(-c3cccnc3)nc(N)c2C#N)c1 | 76.3 | i | i | i | i | 63.1 | 62.0 | 76.2
C[C@@H]1CN([C@H](C)CO)C(=O)c2cc(NC(=O)Nc3cccc4ccccc34)ccc2O[C@H]1CN(C)Cc1ccc(C(F)(F)F)cc1 | nt | nt | nt | nt | nt | 56 | i | 81
CCOc1ccc(CNC(=O)c2cc3oc4ccccc4c3n2C)cc1 | i | i | i | i | i | 85 | 88 | i
CN(C)C(CNc1ccc(C(F)(F)F)cn1)c1ccccc1 (configuration not stated) | i | i | i | i | i | i | nt | nt
COc1cc(C(=O)NCCCN2CCCC2=O)cc(Br)c1OCc1ccccc1 | i | nt | i | nt | nt | i | nt | nt
COc1cccc(CNS(=O)(=O)c2c(C)[nH]c(C)c2C(=O)N2CCCC2)c1 | i | i | i | i | i | i | nt | nt
CCc1cccc(CC)c1NC(=S)NCCc1c(C)[nH]c2ccccc12 | i | i | i | i | i | 51 | i | nt
N#CC1(NC(=O)CSc2nnc(-c3ccccc3F)n2N)CCCCC1 | i | i | i | i | i | i | nt | nt
CC(=O)NCCC(=O)Nc1sc2c(c1-c1nc3ccccc3[nH]1)CCCC2 | i | i | i | i | i | i | nt | nt
CC(=O)NC12CC3CC(C1)CC(C(=O)Nc1nc4c(C)cccc4s1)(C3)C2 | i | i | i | i | i | i | nt | nt
Cc1cc(N2CCN(C)CC2)nc2ccc(NC(=S)N3CCN(c4cccc(Cl)c4)CC3)cc12 | i | i | i | i | i | i | nt | nt
Cc1nn(-c2ccccc2)c(C)c1/C=N/NC(=O)c1cc(-c2ccc(Cl)s2)[nH]n1 | i | i | i | 59.1 | i | 56.0 | 58.9 | 49.4
O=C(NC(Nc1ncc(S(=O)(=O)c2ccc([N+](=O)[O-])cc2)s1)(C(F)(F)F)C(F)(F)F)c1ccc(Cl)cc1 | 89 | i | 113 | i | i | 97 | 96 | i
CCCCCc1ccc(OCCC[n+]2ccccc2)c(CCCCC)c1 | i | i | 113.2 | i | 75.5 | 88.6 | 75.7 | i
CCOc1ccc(CNC(=O)Nc2ccccc2)cc1 | nt | i | nt | i | i | i | nt | nt
O=[N+]([O-])c1ccc(C[n+]2cccc3c4ccccc4ccc32)cc1 | i | i | nt | i | i | i | nt | nt
